Hits are enriched below; roughly 1.9% of the tested compounds scored in any of these assays.
ASAP1 GAP inh – inhibitors of human ASAP1 ArfGAP activity. Q9ULH1. ASAP1-stimulated ARF1 GTP hydrolysis, GDP FP detection. inhibition, % at 16.5 µM. 0.19% of 360,000 active. AID 624377; in the data active means inhibition above about 25%;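 further: 0% = vehicle with enzyme and substrate and 100% = no enzyme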
Target sequence (Q9ULH1 325-724 limits assumed): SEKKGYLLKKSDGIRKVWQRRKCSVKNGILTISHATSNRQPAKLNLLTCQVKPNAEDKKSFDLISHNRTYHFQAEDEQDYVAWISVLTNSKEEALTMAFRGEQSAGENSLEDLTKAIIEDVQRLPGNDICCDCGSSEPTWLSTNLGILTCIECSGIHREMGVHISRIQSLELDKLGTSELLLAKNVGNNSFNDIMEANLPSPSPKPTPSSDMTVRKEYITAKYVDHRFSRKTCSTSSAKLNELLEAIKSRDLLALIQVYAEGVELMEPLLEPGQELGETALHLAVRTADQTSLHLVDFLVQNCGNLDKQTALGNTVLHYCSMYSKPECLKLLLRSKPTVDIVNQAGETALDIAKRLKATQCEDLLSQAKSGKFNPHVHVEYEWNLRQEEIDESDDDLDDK
Rtt109 Vps75 – inhibitors of Candida albicans Rtt109/Vps75 histone acetyltransferase | 0.16% of 330,000 active | inhibition, % at 34.9 µM | purified Rtt109/Vps75, ThioGlo CoA-SH fluorescence, 4 h | Q5AAJ8;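 active means inhibition of at least 50% in every replicate; inconclusive means best replicate reaches 50% inhibition but some replicates fall short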
FGF22 binding – FGF22 (human) thermal shift binding; 1.5% of 340,000 active; recombinant FGF22 thermal shift, SYPRO orange fluorescence; percent of sucrose octasulfate shift, DMSO zero; activity (Tm shift, normalised), % at 9.99 µM;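 active means mean Tm shift, scaled 0 neutral to 100 positive control, at about 1.3% or above, every replicate too, limit read from the data; inconclusive means no clear call, values can overlap the other calls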
Target sequence (Q9HCT0 whole entry, looked up): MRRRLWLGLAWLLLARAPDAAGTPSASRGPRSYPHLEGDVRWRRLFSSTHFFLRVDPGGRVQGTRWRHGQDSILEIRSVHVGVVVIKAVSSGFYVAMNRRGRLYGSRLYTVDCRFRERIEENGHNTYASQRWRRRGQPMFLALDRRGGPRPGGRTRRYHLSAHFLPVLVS
ARFGAP1 inhibitor – rat ARFGAP1 inhibition | Arfgap1-stimulated ARF1 GTP hydrolysis, GDP FP detection | inhibition, % at 16.5 µM | Q62848 | 0.26% of 360,000 active;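 active means inhibition above a per-plate limit, mean inhibition of low control wells plus 3 SD, cut at about 25% in these data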;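 further: 0% = DMSO wells with enzyme and 100% = wells lacking Arfgap1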
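Material: rat Arfgap1 catalytic domain, aa 1-136; also added: human ARF1(Δ1-17)-GTP substrate; compound dosing: one concentration, 16.5 µM, DMSO 1.26%; incubation: GTP hydrolysis reaction 2 h at 25 °C; measured by: Tracer-displacement fluorescence polarization with EDTA stop, 620/688 nm; evaluation: % inhibition from polarization; repeats: one replicate per compound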
Efflux pump mplx – blocks antifungal efflux pumps in multiplex yeast assay. S. cerevisiae Candida pump triplex, Nile Red efflux. inhibition, % at 10 µM. 0.44% of 330,000 active. AID 485275;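 active means plate passing quality check with inhibition over a set limit, or well fluorescence over plate mean plus 4 SD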;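 further: Nile Red retained in pooled yeast measured as flow cytometry median fluorescence; 0% = buffer negative control and 100% = Enniatin B positive control; higher means more Nile Red kept so more efflux inhibition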
Yeast cmpd fluor – counter-screen for efflux pump inhibitors: compound fluorescence. 4% of 1,700 active. AID 588517. S. cerevisiae AD/pABC3, flow cytometry. shares compounds with Efflux pump mplx. fluorescence ratio to DMSO, % at 10 µM;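 active means fluorescence ratio to DMSO above its plate's cutoff, the plate mean ratio plus 5 SD, cut at about 210% in these data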;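 further: unstained yeast with no Nile Red so the signal is compound autofluorescence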
Mdr1 pump inh – Candida Mdr1 efflux pump inhibition; shares compounds with Efflux pump mplx; inhibition, % at 10 µM; 1% of 1,700 active; S. cerevisiae AD/CaMDR1, Nile Red efflux, flow cytometry; AID 588518; in the data active means inhibition above about 26%;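 further: 0% = DMSO vehicle and 100% = reference inhibitor; higher means more Nile Red retained so more efflux inhibition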
CaCdr2 efflux inh – Candida Cdr2 efflux pump inhibition | shares compounds with Efflux pump mplx | Nile Red retention ratio vs DMSO, % at 10 µM | S. cerevisiae AD/CaCDR2, Nile Red retention, flow cytometry | 4% of 1,700 active; in the data active means Nile Red retention ratio vs DMSO above about 190%;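 further: higher ratio means more blocking of Cdr2 efflux of the dye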
CaCdr1 efflux inh – inhibitors of Candida albicans Cdr1 efflux pump | shares compounds with Efflux pump mplx | 1% of 1,700 active | S. cerevisiae AD/CaCDR1, Nile Red efflux, flow cytometry | inhibition, % at 10 µM;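 active means inhibition above the screen-wide mean plus twice its standard deviation, cut at about 32% in these data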
Numbers without * were called inactive; ? = inconclusive; · = no result shown.

SMILES	ASAP1 GAP inh	Rtt109 Vps75	FGF22 binding	ARFGAP1 inhibitor	Efflux pump mplx	Yeast cmpd fluor	Mdr1 pump inh	CaCdr2 efflux inh	CaCdr1 efflux inh
COc1ccc(CN2C(=O)C(C)Nc3ncnc(N4CCN(c5ccccc5)CC4)c32)cc1 (stereo unspecified)	2	2	0	10	0	94	0	116	0
CC(C)(C)C(=O)CSc1nc2c(c(-c3cccs3)c1C#N)CCC2	7	-11	0	-8	0.5*	105	0	110	0
CN(C)c1ccc(-c2[nH][nH]c(=O)c2NC(=O)c2ccccn2)cc1	9	·	0	-11	·	·	·	·	·
CCCCCCCCCC(=O)N/N=C(\C)c1cccnc1	7	-1	·	6	1.6*	88	0	104	0
Cc1cc(NC(=O)c2ccc3[nH]c(C)c(C)c3c2)ccn1	2	4	0	12	0	·	·	·	·
Cc1ccc(/C=C\c2nccc3c2[nH]c2ccccc23)cc1	-3	-5	1	2	1.2*	108	0	106	0
O=C(COC(=O)c1ccc(Br)cc1)NCCN1C(=O)CSC1=O	-6	-6	0	-8	0	112	0	99	0
Cc1ccc(NC(=O)Cn2cnc3cc([N+](=O)[O-])ccc3c2=O)c(Cl)c1	0	-18	0	7	0	·	·	·	·
O=[N+]([O-])c1cc(/C=N\Nc2ccccn2)ccc1Cl	8	-5	0	-7	0.9*	108	0	197*	0
O=C(NCc1ccc(Cl)c(Cl)c1)c1cc(C2CCCCN2C(=O)c2ccccn2)on1 (stereo unspecified)	-17	·	0	8	·	·	·	·	·
COc1ccc(CN2CCC2(C)C(=O)Nc2cccc(NS(C)(=O)=O)c2)c2ccccc12 (stereo unspecified)	-11	·	0	1	·	·	·	·	·
CC(=O)c1ccc(NC(=O)/C(Cl)=C/c2ccccc2)cc1	-7	-2	0	-3	0	·	·	·	·
COc1cc(OC)cc(C(=O)N/N=C/c2ccc(OC)c(COc3ccc4ccccc4c3)c2)c1	-4	-8	·	13	0.6*	106	0	112	0
Cn1c(Cl)c(/C=N/OC(=O)C(C)(C)C)c2ccccc21	4	-10	0	-1	0	·	·	·	·
Cn1ncc([N+](=O)[O-])c1C(=O)Nc1ccn(Cc2ccccc2F)n1	-5	4	0	9	0	·	·	·	·
COC(=O)c1ccc(/C=C(\C#N)c2nc3ccccc3s2)cc1	-3	4	·	-7	0	102	0	120	0
COC/C=C/C1=CC2=CC(=O)C(C)(OC(=O)c3cnc4ccccc4n3)C(=O)C2=CN1c1ccccc1 (stereo unspecified)	8	·	0	6	0	·	·	·	·
Cc1cc(C)n(CC(O)COCc2ccccc2)n1 (stereo unspecified)	-2	7	·	0	0	·	·	·	·
O=C(CSc1ccccc1)NCCCN1CCOCC1	4	10	·	9	0	·	·	·	·
C[C@@H](NC(=O)C[C@@H]1CC[C@@H]2[C@H](COC[C@@H](O)CN2C(=O)Nc2ccccc2)O1)c1ccccc1	·	·	0	·	·	·	·	·	·
O=C(Cn1cncn1)NCc1cccc2ccccc12	12	3	·	22	0.9*	101	0	107	0
Cc1nn(C)cc1/C=N\NC(=O)c1csc2c1CCCC2	-21	2	0	-4	7.4*	109	0	106	0
CC1Sc2ccc(S(=O)(=O)CCC(=O)NC(C)c3ccccc3)cc2NC1=O (stereo unspecified)	3	3	0	6	0	·	·	·	·
O=C(NCCc1c[nH]c2ccccc12)/C(=C/c1ccco1)NC(=O)c1ccco1	-6	-6	43*	-6	0	·	·	·	·
O=C(Cc1ccccc1)N1CC2(C1)[C@H](c1ccccc1)[C@H](CO)N2C(=O)Cc1ccccc1	·	·	0	·	·	·	·	·	·
SMILES	ASAP1 GAP inh	Rtt109 Vps75	FGF22 binding	ARFGAP1 inhibitor	Efflux pump mplx	Yeast cmpd fluor	Mdr1 pump inh	CaCdr2 efflux inh	CaCdr1 efflux inh
Nc1ccc(SCc2cccnc2)cc1	-21	0	-1	3	0	·	·	·	·
Oc1ccc(CCNc2ncnc3ccc(Cl)cc23)cc1	14	3	0	1	1.0*	100	0	114	0
COc1cc(CNC(C)(C)CO)cc(Br)c1OCc1ccc(Cl)cc1	8	16	·	-7	6.4*	104	0	108	0
CC(C)c1ccc(/C=c2\sc3nc(-c4ccncc4)nn3c2=O)cc1	-2	2	·	9	0	105	0	108	0
CC1CCN(C(=O)Cn2ncc3c4ccccc4n(C)c3c2=O)CC1	10	-6	0	16	0	·	·	·	·
NC(=S)N/N=C/c1cccc(/C=N/NC(N)=S)c1	5	-4	0	1	0	·	·	·	·
CCn1c(=O)c2ccccc2n(Cc2ccc([N+](=O)[O-])cc2)c1=O	1	6	0	-4	0.6*	97	0	118	0
O=C(COC(=O)c1ccc(S(=O)(=O)Nc2ccccc2)cc1)NCCN1C(=O)CSC1=O	7	3	·	-2	0	·	·	·	·
CC(=O)Nc1ccc(NC(=O)Cc2ccc(F)cc2)cc1	·	·	·	·	1.1*	112	0	106	0
CCN(CC)c1ccc(/C=C2\CCC(/C=N/NC(=O)c3ccc(=O)n(C)c3)=C2N2CCOCC2)cc1	6	·	42	2	1.0*	112	0	125	0
COc1cc(-c2nc(C)c(C(C)=O)n2O)ccc1OCC(=O)Nc1ccc(F)cc1	7	0	0	10	0	·	·	·	·
CCOc1ccc(S(=O)(=O)N2CCN(C)CC2)c(C)c1C	-5	-1	·	-5	0	·	·	·	·
Cc1ccc2nc(SCC(=O)N3c4ccccc4CC3C)c(C)cc2c1 (stereo unspecified)	-12	4	·	7	112*	103	0	104	0
Cc1csc(NC(=O)NCC2CCCC(CNC(=O)Nc3nc(C)cs3)C2)n1 (stereo unspecified)	4	-1	0	-1	0	·	·	·	·
CCc1nnc2n1N=C(c1ccc(OC)cc1)CS2	-7	-8	·	-3	0.8*	91	-1	87	0
COc1ccc(S(=O)(=O)Nc2ccc3c(c2)C(=O)N([C@@H](C)CO)C[C@H](C)[C@@H](CN(C)Cc2ccc4c(c2)OCO4)OCCCC[C@H](C)O3)cc1	·	·	0	·	·	·	·	·	·
CC(C)CCN1C(=O)c2cccc3c(N)ccc(c23)C1=O	13	-15	0	13	0.5*	335*	0	110	0
COc1ccc(NC(=O)Nc2ccc3c(c2)CC(=O)N([C@H](C)CO)C[C@@H](C)[C@@H](CN(C)S(=O)(=O)c2ccc(F)cc2)O3)cc1	·	·	-1	·	·	·	·	·	·
